Test results taken from ChEMBL document CHEMBL3407470, “Synthesis, biological evaluation and 3D-QSAR studies of novel 5-phenyl-1H-pyrazol cinnamamide derivatives as novel antitubulin agents” (Eur J Med Chem, 2015).

Assays:
Tubulin = Tubulin (Bos taurus, UniProt Q6B856+Q862L2+Q862F3); assay: Inhibition of bovine brain tubulin polymerization incubated for 20 mins by spectrophotometry
[1] = Antiproliferative activity against mouse B16F10 cells after 48 hrs by MTT assay; assay type: functional, cell-based; details: B16-F10, 48 h
Outline: (§1)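 Cells grown to log phase in RPMI 1640 with 10% FBS, seeded at 2×10^4 cells/mL and allowed 24 h at 37 °C, 5% CO₂ before treatment. Compounds at pre-set concentrations, colchicine and CA-4 as references, exposed 48 h. MTT added (2.5 mg/mL in PBS) for 4 h, then SDS/isobutyl alcohol/HCl extraction overnight; OD at 570 nm. Triplicate wells per concentration; values averaged from at least three separate runs.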

MCF7 [2] = assay: Antiproliferative activity against human MCF7 cells after 48 hrs by MTT assay; assay type: functional, cell-based; details: MCF7, 48 h; outline: as §1
A549 = assay: Antiproliferative activity against human A549 cells after 48 hrs by MTT assay; assay type: functional, cell-based; details: A549, 48 h; outline: as §1
MCF7 [3] = assay: Induction of cell cycle arrest in human MCF7 cells assessed as accumulation at G0/G1 phase at 2 ug/ml after 24 hrs by flow cytometry (reference value: 59.75%); assay type: functional
Outline: (§2)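 MCF-7 cells exposed 24 h to the compound at 1 and 2 μg/mL. Phase distribution (G0/G1, S, G2/M) was measured by flow cytometry and reported as percentage of cells in each phase.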

MCF7 [4] = assay: Induction of cell cycle arrest in human MCF7 cells assessed as accumulation at S phase at 1 ug/ml after 24 hrs by flow cytometry (reference value: 14.58%); assay type: functional; outline: as §2
MCF7 [5] = assay: Induction of cell cycle arrest in human MCF7 cells assessed as accumulation at G2/M phase after 24 hrs by flow cytometry; assay type: functional, cell-based; outline: as §2
MCF7 [6] = assay: Induction of cell cycle arrest in human MCF7 cells assessed as accumulation at S phase at 2 ug/ml after 24 hrs by flow cytometry (reference value: 14.58%); assay type: functional; outline: as §2
MCF7 [7] = assay: Induction of cell cycle arrest in human MCF7 cells assessed as accumulation at G2/M phase at 2 ug/ml after 24 hrs by flow cytometry (reference value: 25.67%); assay type: functional; outline: as §2
MCF7 [8] = assay: Induction of cell cycle arrest in human MCF7 cells assessed as accumulation at G2/M phase at 1 ug/ml after 24 hrs by flow cytometry (reference value: 25.67%); assay type: functional; outline: as §2
MCF7 [9] = assay: Induction of cell cycle arrest in human MCF7 cells assessed as accumulation at G0/G1 phase at 1 ug/ml after 24 hrs by flow cytometry (reference value: 59.75%); assay type: functional; outline: as §2
MCF7 [10] = assay: Induction of cell cycle arrest in human MCF7 cells assessed as accumulation at G2/M phase after 24 hrs by flow cytometry (reference value: 25.67%); assay type: functional; outline: as §2
MCF7 [11] = assay: Induction of cell cycle arrest in human MCF7 cells assessed as accumulation at S phase after 24 hrs by flow cytometry (reference value: 14.58%); assay type: functional; outline: as §2
MCF7 [12] = assay: Induction of cell cycle arrest in human MCF7 cells assessed as accumulation at G0/G1 phase after 24 hrs by flow cytometry (reference value: 59.75%); assay type: functional; outline: as §2

IC50 (Tubulin) [nM] | pIC50 (Tubulin) | IC50 (MCF7 [2]) [nM] | IC50 (A549) [nM] | SMILES | IC50 [1] [nM] | also measured
1620 | 5.79 | 840 | 1130 | Cc1ccc(-c2cc(NC(=O)/C=C/c3ccc([N+](=O)[O-])cc3)n[nH]2)cc1 | 1320 | –
3020 | 5.52 | 1780 | 1770 | Cc1ccc(/C=C/C(=O)Nc2cc(-c3ccccc3)[nH]n2)cc1 | 1680 | –
1020 | 5.991 | 350 | 620 | O=C(/C=C/c1ccc(C(F)(F)F)cc1)Nc1cc(-c2ccc(Br)cc2)[nH]n1 | 570 | Activity (MCF7 [3]): 6.77%; Activity (MCF7 [4]): 18.46%; Activity (MCF7 [5]): Dose-dependent effect; Activity (MCF7 [6]): 16.28%; Activity (MCF7 [7]): 76.95%; Activity (MCF7 [8]): 45.55%; Activity (MCF7 [9]): 35.99%
2150 | 5.668 | 1190 | 1490 | Cc1ccc(-c2cc(NC(=O)/C=C/c3ccc(Cl)cc3)n[nH]2)cc1 | 1520 | –
3360 | 5.474 | 1720 | 1880 | Cc1ccc(/C=C/C(=O)Nc2cc(-c3ccc(C)cc3)[nH]n2)cc1 | 1750 | –
1920 | 5.717 | 950 | 1250 | Cc1ccc(-c2cc(NC(=O)/C=C/c3ccc(F)cc3)n[nH]2)cc1 | 1430 | –
2060 | 5.686 | 970 | 1390 | O=C(/C=C/c1ccc(Cl)cc1)Nc1cc(-c2ccccc2)[nH]n1 | 1270 | –
2760 | 5.56 | 1170 | 1620 | Cc1ccc(/C=C/C(=O)Nc2cc(-c3ccc(Br)cc3)[nH]n2)cc1 | 1480 | –
1640 | 5.785 | 720 | 1060 | COc1ccc(/C=C\C(=O)Nc2cc(-c3ccccc3)[nH]n2)cc1 | 950 | –
1780 | 5.75 | 640 | 930 | O=C(/C=C\c1ccc(F)cc1)Nc1cc(-c2ccc(Br)cc2)[nH]n1 | 850 | –
2550 | 5.593 | 1120 | 1440 | O=C(/C=C/c1ccccc1)Nc1cc(-c2ccc(Br)cc2)[nH]n1 | 1270 | –
1560 | 5.807 | 630 | 970 | O=C(/C=C/c1ccc([N+](=O)[O-])cc1)Nc1cc(-c2ccccc2)[nH]n1 | 720 | –
2840 | 5.547 | 1360 | 1580 | O=C(/C=C/c1ccccc1)Nc1cc(-c2ccccc2)[nH]n1 | 1560 | –
2140 | 5.67 | 920 | 1360 | O=C(/C=C/c1ccc(Br)cc1)Nc1cc(-c2ccc(Br)cc2)[nH]n1 | 1280 | –
3120 | 5.506 | 1630 | 1670 | Cc1ccc(-c2cc(NC(=O)/C=C/c3ccccc3)n[nH]2)cc1 | 1680 | –
2360 | 5.627 | 1240 | 1460 | O=C(/C=C/c1ccc(Br)cc1)Nc1cc(-c2ccccc2)[nH]n1 | 1380 | –
2550 | 5.593 | 1370 | 1590 | Cc1ccc(-c2cc(NC(=O)/C=C/c3ccc(Br)cc3)n[nH]2)cc1 | 1570 | –
1850 | 5.733 | 840 | 1220 | O=C(/C=C/c1ccc(F)cc1)Nc1cc(-c2ccccc2)[nH]n1 | 1250 | –
1350 | 5.87 | 590 | 820 | COc1ccc(/C=C/C(=O)Nc2cc(-c3ccc(Br)cc3)[nH]n2)cc1 | 770 | –
1240 | 5.907 | 560 | 740 | O=C(/C=C/c1ccc([N+](=O)[O-])cc1)Nc1cc(-c2ccc(Br)cc2)[nH]n1 | 630 | –
1340 | 5.873 | 540 | 880 | O=C(/C=C\c1ccc(C(F)(F)F)cc1)Nc1cc(-c2ccccc2)[nH]n1 | 640 | –
1760 | 5.754 | 860 | 1190 | COc1ccc(/C=C/C(=O)Nc2cc(-c3ccc(C)cc3)[nH]n2)cc1 | 1370 | –
1950 | 5.71 | 770 | 1210 | O=C(/C=C/c1ccc(Cl)cc1)Nc1cc(-c2ccc(Br)cc2)[nH]n1 | 1080 | –
1530 | 5.815 | 720 | 1020 | Cc1ccc(-c2cc(NC(=O)/C=C/c3ccc(C(F)(F)F)cc3)n[nH]2)cc1 | 1210 | –

SMILES | IC50 (Tubulin) [nM] | pIC50 (Tubulin) | IC50 (MCF7 [2]) [nM] | IC50 (A549) [nM] | IC50 [1] [nM] | also measured
COc1cc2c(c(OC)c1OC)-c1ccc(OC)c(=O)cc1[C@@H](NC(C)=O)CC2 [COLCHICINE] | – | – | 390 | 580 | 480 | Activity (MCF7 [10]): 80.62%; Activity (MCF7 [11]): 12.44%; Activity (MCF7 [12]): 6.94%
COc1ccc(/C=C\c2cc(OC)c(OC)c(OC)c2)cc1O [COMBRETASTATIN A4] | – | – | 210 | 460 | 420 | –
